# From ChEMBL document CHEMBL3217620, “Relative impact of 3- and 5-hydroxyl groups of cytosporone B on cancer cell viability” (Medchemcomm, 2013)
# Calls of active or inactive are those of the source. The calls are words filed in the database; no cut-off is given here.
# Key:
# [1] = target: Nuclear receptor subfamily 4immunitygroup A member 1 (Homo sapiens) (UniProt P22736); assay: Binding affinity to human recombinant N-terminal His6-tagged NR4A1 LBD expressed in Escherichia coli BL21 at 50 uM by NMR spectroscopy
# Chain of Nuclear receptor subfamily 4immunitygroup A member 1 (Homo sapiens) (P22736 whole entry, the tested form may be a part): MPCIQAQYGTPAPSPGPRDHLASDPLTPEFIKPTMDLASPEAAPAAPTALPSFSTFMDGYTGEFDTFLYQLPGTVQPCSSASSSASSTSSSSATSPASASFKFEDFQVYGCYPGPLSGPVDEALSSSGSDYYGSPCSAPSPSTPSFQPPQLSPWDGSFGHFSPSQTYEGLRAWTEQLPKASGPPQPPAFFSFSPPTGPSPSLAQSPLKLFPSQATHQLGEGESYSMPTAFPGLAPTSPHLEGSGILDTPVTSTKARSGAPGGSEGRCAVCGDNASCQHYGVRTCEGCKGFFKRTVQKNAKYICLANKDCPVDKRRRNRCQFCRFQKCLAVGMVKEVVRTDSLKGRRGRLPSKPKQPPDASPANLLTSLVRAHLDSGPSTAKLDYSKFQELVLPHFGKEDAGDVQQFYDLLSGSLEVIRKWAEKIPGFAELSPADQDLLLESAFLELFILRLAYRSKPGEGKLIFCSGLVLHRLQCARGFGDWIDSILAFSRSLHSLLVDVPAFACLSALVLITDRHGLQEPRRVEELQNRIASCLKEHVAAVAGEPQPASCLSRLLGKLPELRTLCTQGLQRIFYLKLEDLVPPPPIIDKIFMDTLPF
# NCI-H460 [2] = assay: Induction of apoptosis in human H460 cells assessed as PARP cleavage at 10 uM after 8 hrs by SDS-PAGE; assay type: functional, cell-based
# In short: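 H460 cells in serum-free RPMI-1640, attached 12 h, then given 10 μM compound for 8 h. Lysed in Tris-HCl pH 7.9 buffer with NaCl, EDTA, Triton X-100 and protease inhibitors. Run on 12% SDS-PAGE, blotted to nitrocellulose, probed overnight at 4 °C with rabbit polyclonal anti-PARP, then HRP anti-rabbit IgG. ECL detection; β-actin reprobe as loading control.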
# NCI-H460 [3] = assay: Induction of apoptosis in human H460 cells assessed as DNA fragmentation at 10 uM after 8 hrs by DAPI staining-based confocal microscopy relative to control; assay type: functional
# In short: (§1)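 H460 cells in serum-free RPMI-1640 on coverslips, attached 12 h, given 10 μM compound for 8 h. Fixed in 3.7% paraformaldehyde, permeabilized in 0.3% Triton X-100/PBS, blocked in 3% BSA, DAPI-stained and viewed by fluorescence microscopy. Cells with nuclear fragmentation and/or chromatin condensation scored in 300-cell fields; mean of triplicates ± SD.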
# [4] = target: Nuclear receptor subfamily 4immunitygroup A member 1 (Homo sapiens) (UniProt P22736); assay: Induction of translocation of NR4A1 from nucleus to cytoplasm in human H460 cells at 10 uM after 8 hrs by DAPI staining-based confocal microscopy relative to control; assay type: cell-based
# In short: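 Serum-starved H460 cells grown overnight on coverslips, treated 8 h with 10 µM compound or vehicle. Fixed (3.7% paraformaldehyde), permeabilized (0.3% Triton X-100, 10 min), blocked in 3% BSA. Stained with rabbit monoclonal anti-NR4A1 and Alexa Fluor 594 anti-rabbit IgG, nuclei with DAPI. Overlaid confocal images used to judge NR4A1 localization.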
# NCI-H460 [5] = assay: Induction of apoptosis in human H460 cells assessed as chromatin condensation at 10 uM after 8 hrs by relative to control; assay type: functional; in short: as §1
# LNCaP [6] = assay: Cytotoxicity against human LNCAP cells at 20 uM after 72 hrs by MTT assay; assay type: functional
# In short: (§2)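 LNCaP cells at 5×10^3/well in RPMI-1640 with 10% FBS, attached 24 h. Treated 72 h with compound at 1–20 µM or DMSO alone (0.2% final). Viability by MTT per kit protocol. Points are means of six replicates ± SD; IC₅₀ interpolated from dose–response curves.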
# [7] = Cytotoxicity against human H460 cells after 72 hrs by MTT assay; assay type: functional, cell-based; details: NCI-H460, 72 h
# In short: (§3)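 NCI-H460 NSCLC cells, […] exponentially growing cells/well, seeded and left overnight. Compound added at 0.1, 1.0 and 10 μM (vehicle DMSO, 0.1% final) in RPMI-1640 with 10% FBS for 72 h. MTT then added at 0.5 mg/mL for 4 h, formazan dissolved in DMSO, absorbance read at 490 nm.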
# [8] = Cytotoxicity against human H460 cells at 20 uM after 72 hrs by MTT assay; assay type: functional; details: NCI-H460, 72 h
# [9] = Cytotoxicity against human H460 cells assessed as cell viability at 10 uM after 72 hrs by MTT assay; assay type: functional; details: NCI-H460, 72 h, read-out: Activity; in short: as §3
# LNCaP [10] = assay: Cytotoxicity against human LNCAP cells after 72 hrs by MTT assay; assay type: functional, cell-based; in short: as §2
# LNCaP [11] = assay: Cytotoxicity against human LNCAP cells after 72 hrs; assay type: functional, cell-based
# [12] = Cytotoxicity against human H460 cells after 48 hrs by MTT assay; assay type: functional, cell-based; details: NCI-H460, 48 h
# [13] = target: Nuclear receptor subfamily 4immunitygroup A member 1 (Homo sapiens) (UniProt P22736); assay: Binding affinity to human recombinant N-terminal His6-tagged NR4A1 LBD expressed in Escherichia coli BL21 at 100 uM by NMR spectroscopy
# BGC-823 [14] = assay: Induction of apoptosis in human BGC823 cells assessed as procaspase9 cleavage at 15.5 uM after 48 hrs; assay type: functional
# BGC-823 [15] = assay: Induction of apoptosis in human BGC823 cells assessed as mitochondrial cytochrome c release at 15.5 uM after 48 hrs; assay type: functional
# BGC-823 [16] = assay: Induction of apoptosis in human BGC823 cells assessed as nuclear DNA condensation at 15.5 uM after 48 hrs; assay type: functional
# [17] = target: Nuclear receptor subfamily 4immunitygroup A member 1 (Homo sapiens) (UniProt P22736); assay: Binding affinity to NR4A1 (unknown origin) at 0.1 uM by luciferase reporter gene assay relative to control
# [18] = target: Nuclear receptor subfamily 4immunitygroup A member 1 (Homo sapiens) (UniProt P22736); assay: Binding affinity to human recombinant N-terminal His6-tagged NR4A1 LBD expressed in Escherichia coli BL21 by isothermal titration calorimetry
SMILES,Activity [1],Activity (NCI-H460 [2]),fold change (FC) (NCI-H460 [3]),Activity [4],fold change (FC) (NCI-H460 [5]),inhibition at 20 µM (LNCaP [6]) [%],IC50 [7] [µM],inhibition at 20 µM [8] [%],viability at 10 µM [9] [%],IC50 (LNCaP [10]) [µM],IC50 (LNCaP [11]) [µM],IC50 [12] [µM],Activity [13],Activity (BGC-823 [14]) [%],Activity (BGC-823 [15]) [%],Activity (BGC-823 [16]) [%],Ratio [17],Activity [18]
CCCCCCCC(=O)c1c(O)cc(OC)cc1CC(=O)OCC,Active,Active,5.1,Active,5.1,80,15.9,75,22,11.4,–,–,–,–,–,–,–,–
FC(F)(F)c1ccc(C(c2c[nH]c3ccccc23)c2c[nH]c3ccccc23)cc1,–,Active,3.7,Active,3.7,97,4.6,–,90,9.7,5,7.7,–,–,–,–,–,–
CCCCCCCC(=O)c1c(O)cc(O)cc1CC(=O)OCC [CYTOSPORONE B],–,Active,4.4,Active,4.4,76,15.3,88,50,13.4,–,–,Active,63,63,63,12.5,–
CCCCCCCC(=O)c1c(CC(=O)OCC)cc(OC)cc1OC,inactive,Active,–,inactive,–,14,> 20,11,24,–,–,–,–,–,–,–,–,inactive
